Assay [1] addresses T1, Thromboxane-A synthase (Rattus norvegicus) (UniProt P49430).
T1 sequence (whole entry): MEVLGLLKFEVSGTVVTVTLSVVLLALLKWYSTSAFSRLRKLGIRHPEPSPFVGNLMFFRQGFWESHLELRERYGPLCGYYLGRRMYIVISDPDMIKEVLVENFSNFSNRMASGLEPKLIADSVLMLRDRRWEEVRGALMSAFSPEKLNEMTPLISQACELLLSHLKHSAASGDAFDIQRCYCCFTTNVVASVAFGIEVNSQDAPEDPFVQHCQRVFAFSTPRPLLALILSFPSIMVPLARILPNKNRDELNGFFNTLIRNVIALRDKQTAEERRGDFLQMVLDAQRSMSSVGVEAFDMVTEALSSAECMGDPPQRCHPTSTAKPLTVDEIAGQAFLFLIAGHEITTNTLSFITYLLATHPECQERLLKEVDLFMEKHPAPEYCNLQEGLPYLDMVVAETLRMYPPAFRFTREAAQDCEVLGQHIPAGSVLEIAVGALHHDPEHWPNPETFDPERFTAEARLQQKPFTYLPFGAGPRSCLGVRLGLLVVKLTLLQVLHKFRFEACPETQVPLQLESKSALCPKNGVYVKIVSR
Put plainly: Tested for antihypertensive activity in spontaneously hypertensive rats at 100 mg/kg peroral dosage for 2 days; I is inactive. Format: functional, organism-based. Further details: dose 100 mg/kg. The method, boiled down:
(§1)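 Male 16-week-old Okamoto SHR (mean arterial pressure about 170 mmHg) gavaged with compound suspended in 2% preboiled starch (50 mg/mL) at 100 mg/kg or less, with 0.9% NaCl load 25 mL/kg; identical second dose without saline 24 h later. Mean arterial pressure measured 28 h after first dose; one to three rats per compound.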

Assay [2] has as its target T1, Thromboxane-A synthase (Rattus norvegicus). Put plainly: Tested for antihypertensive activity in spontaneously hypertensive rats at 100 mg/kg peroral dosage for 2 days; A means active. The assay is classed as functional, organism-based. Further details: dose 100 mg/kg. In a few lines:
as §1

Assay [3] concerns the target T2, Thromboxane-A synthase (Rattus norvegicus, UniProt P49430).
T2 sequence (P49430 whole entry): T1 sequence (whole entry)
Put plainly: Tested for inhibition of thromboxane synthetase from spontaneously hypertensive rats. In a few lines: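 Washed SHR platelets in oxygenated Krebs phosphate buffer pH 7.4 (4.5-6.0 X 10^4 platelets/µL) incubated with vehicle or drug 10 min at 37 °C; stopped with ice and citric acid. TXB2 measured by direct RIA. Percent inhibition is relative to vehicle controls after background subtraction. IC50 is read from a plot of inhibition vs log concentration.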

Active and inactive are the calls of the source.

Consider `Nc1ccc(Cl)cc1C(=O)NCCCCCCCn1ccnc1`, for which the result in assay [1] was inactive.

On to `CC(Cn1ccnc1)Cn1c(=O)[nH]c2c(C(F)(F)F)cccc2c1=O` (stereo unspecified), for which the outcome in assay [2] was Active. Besides, in assay [3], the IC50 was found to be 400 nM.

As to `Nc1cc(Cl)ccc1C(=O)NCCCCCn1ccnc1`, the result in assay [1] was inactive.

Take `O=c1c2ccccc2ncn1CCCCCn1ccnc1`: the outcome in assay [2] was Active.

In turn, `CC(Cn1ccnc1)Cn1c(=O)[nH]c2ccc(Cl)cc2c1=O` (stereo unspecified) [listing 1 of 3 here] registered an IC50 in assay [3] of 10 nM.

Take `O=c1[nH]c2ccccc2c(=O)n1CCCCn1ccnc1`: in assay [2], the result was Active.

Take `O=c1c2cc(Cl)ccc2nnn1CCCCn1ccnc1`: the outcome in assay [2] was Active. For the same molecule, the half-inhibitory concentration (IC50) in assay [3] was found to be 240 nM.

Consider `O=c1[nH]c2c(Cl)cccc2c(=O)n1CCCCCn1ccnc1`, for which the result in assay [2] was Active. In addition, half-maximal inhibition in assay [3] (IC50) was put at 40 nM.

Turning to `CC(Cn1ccnc1)Cn1c(=O)[nH]c2ccccc2c1=O` (stereo unspecified), the result in assay [2] was Active. Besides, the IC50 in assay [3] worked out at 30 nM.

On to `CC(CCn1c(=O)[nH]c2c(Cl)cccc2c1=O)n1ccnc1` (stereo unspecified), for which, in assay [2], the result was Active. In addition, half-maximal inhibition in assay [3] (IC50) required 1000 nM.

Take `O=c1c2cc(Br)ccc2nnn1CCCCn1ccnc1`: in assay [2], the result was Active.

Take `O=c1[nH]c2ccc(Cl)cc2c(=O)n1CCCCCCn1ccnc1`: in assay [2], the result was Active. The 50% inhibitory concentration (IC50) in assay [3] was determined as 4 nM.

In the case of `O=c1[nH]c2c(C(F)(F)F)cccc2c(=O)n1CCCCCCn1ccnc1`, in assay [2], the result was Active.

As for `O=c1[nH]c2c(C(F)(F)F)cccc2c(=O)n1CCCCCn1ccnc1`, the outcome in assay [2] was Active. In addition, half-maximal inhibition in assay [3] (IC50) was put at 10 nM.

As for `O=c1[nH]c2c(C(F)(F)F)cccc2c(=O)n1CCCCn1ccnc1`, the outcome in assay [2] was Active. In addition, the IC50 in assay [3] stood at 50 nM.

On to `CC(CCn1c(=O)[nH]c2ccccc2c1=O)n1ccnc1` (stereo unspecified), for which the outcome in assay [2] was Active. Further, in assay [3], 700 nM corresponded to half-maximal inhibition (IC50).

On to `O=c1[nH]c2ccc(Cl)cc2c(=O)n1CCCCCCCn1ccnc1`, for which the outcome in assay [2] was Active. In addition, inhibition in assay [3] was half-maximal at 2 nM (IC50).

Regarding `O=c1[nH]c2c(Cl)cccc2c(=O)n1CCCCn1ccnc1`, the result in assay [2] was Active. For the same molecule, in assay [3], the half-inhibitory concentration (IC50) was 30 nM.

Turning to `Nc1ccc(Cl)cc1C(=O)NCCCCCn1ccnc1`, in assay [2], the outcome was Active.

In the case of `O=c1[nH]c2cc(Cl)ccc2c(=O)n1CCCCCn1ccnc1`, the outcome in assay [2] was Active. The 50% inhibitory concentration (IC50) in assay [3] was 820 nM.

On to `O=c1c2ccc(Cl)cc2nnn1CCCCn1ccnc1`, for which, in assay [2], the outcome was Active.

With `O=c1c2ccccc2ncn1CCCCCCn1ccnc1`, the outcome in assay [2] was Active.

As to `Cc1ccc2ncn(CCCCn3ccnc3)c(=O)c2c1`, the outcome in assay [2] was Active. In assay [3], this molecule yielded an IC50 of 350 nM.

Consider `O=c1c2ccccc2nnn1CCCCCn1ccnc1`, for which the outcome in assay [1] was inactive.

Take `CC(CCn1c(=O)[nH]c2cc(Cl)ccc2c1=O)n1ccnc1` (stereo unspecified): the result in assay [1] was inactive.

With `O=c1c2ccc(Cl)cc2nnn1CCCCCn1ccnc1`, the outcome in assay [2] was Active.

In the case of `O=c1[nH]c2c(Cl)cccc2c(=O)n1CCCCCCn1ccnc1`, the result in assay [2] was Active.

Consider `CCc1nc2ccc(Cl)cc2c(=O)n1CCCCn1ccnc1`, for which the result in assay [2] was Active.

As for `Nc1ccccc1C(=O)NCCCn1ccnc1`, the outcome in assay [1] was inactive.

Take `Nc1ccccc1C(=O)NCCCCn1ccnc1`: the result in assay [1] was inactive.

With `Cc1ccc2[nH]c(=O)n(CCCCCn3ccnc3)c(=O)c2c1`, in assay [2], the outcome was Active. Besides, the IC50 in assay [3] was found to be 30 nM.

Take `O=c1c2cc(Cl)ccc2nnn1CCCn1ccnc1`: the result in assay [1] was inactive.

On to `O=c1[nH]c2cc(Cl)ccc2c(=O)n1CCCCCCn1ccnc1`, for which the outcome in assay [2] was Active. In assay [3], this molecule returned an IC50 of 200 nM.

With `CC(CNC(=O)c1cc(Cl)ccc1N)Cn1ccnc1` (stereo unspecified), the result in assay [2] was Active. Besides, it took 90 nM to reach half-maximal inhibition in assay [3] (IC50).

Consider `Cc1ccc(N)c(C(=O)NCCC(C)n2ccnc2)c1` (stereo unspecified), for which the result in assay [2] was Active. In assay [3], this molecule yielded an IC50 of 170 nM.

Take `O=c1c2cc(Cl)ccc2nnn1CCCCCCn1ccnc1`: the outcome in assay [2] was Active.

In the case of `O=c1[nH]c2ccc(Cl)cc2c(=O)n1CCCCn1ccnc1` [listing 1 of 3 here], the result in assay [2] was Active.

In turn, `CC(Cn1ccnc1)Cn1c(=O)[nH]c2ccc(Cl)cc2c1=O` (stereo unspecified) [listing 2 of 3 here] displayed an IC50 in assay [3] of 8 nM.

`CC(CNC(=O)c1ccc(Cl)cc1N)Cn1ccnc1` (stereo unspecified): the outcome in assay [2] was Active.

For the molecule `O=c1c2cc(Cl)ccc2nnn1CCCCCn1ccnc1`, the result in assay [2] was Active.

For the molecule `CC(CCNC(=O)c1cc(Cl)ccc1N)n1ccnc1` (stereo unspecified), in assay [2], the result was Active. The molecule also registered an IC50 in assay [3] of 500 nM.

For the molecule `O=c1[nH]c2ccccc2c(=O)n1CCCCCn1ccnc1`, in assay [2], the outcome was Active. The same molecule had an IC50 in assay [3] of 350 nM.

In the case of `Nc1cc(Cl)ccc1C(=O)NCCCCn1ccnc1`, in assay [2], the outcome was Active.

Consider `CC(CCn1cnc2ccc(Cl)cc2c1=O)n1ccnc1` (stereo unspecified), for which the outcome in assay [2] was Active. The molecule also showed an IC50 in assay [3] of 8000 nM.

On to `O=c1c2cc(Cl)ccc2ncn1CCCCCn1ccnc1`, for which the result in assay [1] was inactive.

Consider `O=c1c2cc(Cl)ccc2ncn1CCCCn1ccnc1`, for which the result in assay [2] was Active. This molecule came in with a 50% inhibitory concentration (IC50) in assay [3] of 500 nM.

Take `O=c1c2ccccc2nnn1CCCCn1ccnc1`: the outcome in assay [2] was Active.

With `Nc1c(Cl)cccc1C(=O)NCCCCCn1ccnc1`, the outcome in assay [1] was inactive.

`O=c1[nH]c2cc(Cl)ccc2c(=O)n1CCCCn1ccnc1`: the outcome in assay [2] was Active. This molecule returned an IC50 in assay [3] of 9 nM.

Regarding `Cc1ccc2nnn(CCCCn3ccnc3)c(=O)c2c1`, the result in assay [2] was Active. Besides, inhibition in assay [3] was half-maximal at 60 nM (IC50).

For `O=c1[nH]c2ccccc2c(=O)n1CCCCCCn1ccnc1`, in assay [2], the outcome was Active. This molecule had an IC50 in assay [3] of 40 nM.

For `O=c1c2ccccc2ncn1CCCCn1ccnc1`, in assay [2], the outcome was Active.

In turn, `O=c1[nH]c2ccc(Cl)cc2c(=O)n1CCCCn1ccnc1` [listing 2 of 3 here] came in with an IC50 in assay [3] of 2 nM.

As for `Cc1ccc2nnn(CCCCCn3ccnc3)c(=O)c2c1`, the result in assay [2] was Active.

Regarding `O=c1c2ccc(Cl)cc2ncn1CCCCn1ccnc1`, the result in assay [1] was inactive.

As for `O=c1[nH]c2ccc(Cl)cc2c(=O)n1CCCCn1ccnc1` [listing 3 of 3 here], in assay [3], 7 nM corresponded to half-maximal inhibition (IC50).

With `CC(Cn1ccnc1)Cn1c(=O)[nH]c2cc(Cl)ccc2c1=O` (stereo unspecified) [listing 1 of 2 here], the result in assay [2] was Active.

Turning to `O=c1c2cc(Cl)ccc2ncn1CCCCCCCCn1ccnc1`, the result in assay [2] was Active. Moreover, the 50% inhibitory concentration (IC50) in assay [3] came to 40 nM.

Turning to `Nc1ccc(Cl)cc1C(=O)NCCCCCCCCn1ccnc1`, the result in assay [2] was Active.

Consider `Nc1ccc(Br)cc1C(=O)NCCCCn1ccnc1`, for which the result in assay [2] was Active.

On to `Cc1ccc2[nH]c(=O)n(CCCCn3ccnc3)c(=O)c2c1`, for which, in assay [2], the outcome was Active. Moreover, in assay [3], the IC50 was determined as 50 nM.

Consider `CC(CCn1c(=O)[nH]c2ccc(Cl)cc2c1=O)n1ccnc1` (stereo unspecified), for which the result in assay [2] was Active. Also, inhibition in assay [3] was half-maximal at 150 nM (IC50).

Consider `O=c1c2ccccc2ncn1CCCn1ccnc1`, for which the outcome in assay [1] was inactive.

For the molecule `Nc1ccc(Cl)cc1C(=O)NCCCCCCn1ccnc1`, the outcome in assay [2] was Active.

With `Nc1ccc(Cl)cc1C(=O)NCCCCn1ccnc1`, the outcome in assay [1] was inactive.

With `O=c1c2ccccc2nnn1CCCCCCn1ccnc1`, the result in assay [2] was Active. In assay [3], this molecule came in with an IC50 of 50 nM.

For the molecule `O=c1c2cc(Cl)ccc2nnn1CCCCCCCCn1ccnc1`, in assay [2], the result was Active.

Consider `Cc1ccc2[nH]c(=O)n(CCC(C)n3ccnc3)c(=O)c2c1` (stereo unspecified), for which the result in assay [2] was Active. Further, the IC50 in assay [3] came to 70 nM.

As for `O=c1[nH]c2ccc(Cl)cc2c(=O)n1CCCCCn1ccnc1`, in assay [2], the result was Active. Moreover, the IC50 in assay [3] was found to be 12 nM.

`CC(Cn1ccnc1)Cn1c(=O)[nH]c2cc(Cl)ccc2c1=O` (stereo unspecified) [listing 2 of 2 here] returned a half-inhibitory concentration (IC50) in assay [3] of 3 nM.

Take `Nc1ccc(Cl)cc1C(=O)NCCCn1ccnc1`: the outcome in assay [2] was Active.

For `O=c1c2cc(Cl)ccc2ncn1CCCCCCn1ccnc1`, the outcome in assay [2] was Active.

With `Cc1nc2ccc(Cl)cc2c(=O)n1CCCCn1ccnc1`, the outcome in assay [2] was Active.

On to `O=c1[nH]c2ccc(Cl)cc2c(=O)n1CCCCCCCCn1ccnc1`, for which the outcome in assay [1] was inactive.

For `O=c1[nH]c2ccc(Br)cc2c(=O)n1CCCCn1ccnc1`, the outcome in assay [2] was Active. Also, the IC50 in assay [3] is 800 nM.

As for `CC(Cn1ccnc1)Cn1c(=O)[nH]c2ccc(Cl)cc2c1=O` (stereo unspecified) [listing 3 of 3 here], in assay [1], the outcome was inactive.

On to `CC(Cn1ccnc1)Cn1cnc2ccccc2c1=O` (stereo unspecified), for which the result in assay [2] was Active.

As to `O=c1[nH]c2ccc(Cl)cc2c(=O)n1CCCn1ccnc1`, the outcome in assay [1] was inactive.

On to `O=c1c2ccccc2nnn1CCCn1ccnc1`, for which the outcome in assay [2] was Active. Further, in assay [3], it took 1500 nM to reach half-maximal inhibition (IC50).

As usually defined, the IC50 is the point on the concentration scale where inhibition reaches its midpoint. Lower therefore signals greater potency in that assay.

Source of the values: ChEMBL document CHEMBL1123918, “Thromboxane synthetase inhibitors and antihypertensive agents. 4. N-[(1H-imidazol-1-yl)alkyl] derivatives of quinazoline-2,4(1H,3H)-diones, quinazolin-4(3H)-ones, and 1,2,3-benzotriazin-4(3H)-ones” (J Med Chem, 1987).
